These results are taken from ChEMBL document CHEMBL4364253, “Application of Dually Activated Michael Acceptor to the Rational Design of Reversible Covalent Inhibitor for Enterovirus 71 3C Protease” (J Med Chem, 2019).

The subject of data set [1] is RD. The data set can be described thus: Cytotoxicity against human RD cells at 33 uM after 24 hrs by WST-1 assay. The data set is classed as cell-based. In general terms: Tetrazolium dyes change colour on reduction, which living cells bring about.
In data set [2] the test system is Enterovirus A71. The data set can be described thus: Antiviral activity against pseudotyped Enterovirus A71 infected in human muscular rhabdomyosarcoma cells treated prior to viral infection and measured after 24 hrs by luminescence method. The note with it: Enterovirus A. The data set is classed as functional, organism-based.
In data set [3] the test system is RD. The data set can be described thus: Cytotoxicity against human RD cells at 100 uM after 24 hrs by WST-1 assay relative to control. The data set is classed as cell-based.
Data set [4] has as its system Enterovirus A71. The data set can be described thus: Binding affinity to Enterovirus 71 3C protease assessed as enzyme-compound covalent adduct formation via Cys147 residue by measuring ratio of peak intensity of covalently modified to unmodified protein at 20 equivalent after 1 hr by HPLC-ESI/MS analysis. The procedure, abridged: (§1)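 Recombinant EV71 3C protease (40 µM) incubated with inhibitor at 30 °C in 50 mM Tris, 150 mM NaCl, 1 mM EDTA-2Na, pH 7.0. Free inhibitor and salts removed by three ultrafiltration washes with water (10 kDa cutoff). Analysis by HPLC-ESI-Orbitrap MS with 0.1% formic acid water/acetonitrile mobile phases. Spectra deconvoluted; modification given as adduct-to-unmodified protein peak intensity ratio (I_add/I_pro).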

In data set [5] the test system is Enterovirus A71. The data set can be described thus: Binding affinity to Enterovirus 71 3C protease assessed as enzyme-compound covalent adduct formation via Cys147 residue by measuring ratio of peak intensity of covalently modified to unmodified protein at 10 equivalent after 30 mins by HPLC-ESI/MS analysis. In short, it runs like this:
as §1

Data set [6] relates to Enterovirus A71. The data set can be described thus: Irreversible covalent inhibition of Enterovirus 71 3C protease at 64 uM using NMA-IEALFQGPPK(DNP)FR as substrate and measured for 1 to 1.5 hrs by fluorescence method.
In data set [7] the test system is Enterovirus A71. The data set can be described thus: Binding affinity to Enterovirus 71 3C protease assessed as enzyme-compound covalent adduct formation via Cys147 residue after 1 hr by HPLC-ESI/MS analysis.
Data set [8] has as its system Enterovirus A71. The data set can be described thus: Antiviral activity against pseudotyped FY Enterovirus A71 harboring luciferase reporter gene infected in HEK-293T cells in presence of glutathione by Bright-Glo Luciferase Assay. It counts as functional, organism-based.
Data set [9] relates to Enterovirus A71. The data set can be described thus: Inhibition of Enterovirus 71 3C protease in presence of lysine.
The subject of data set [10] is Enterovirus A71. The data set can be described thus: Inhibition of Enterovirus 71 3C protease in presence of ethanolamine.
Data set [11] concerns Enterovirus A71. The data set can be described thus: Inhibition of Enterovirus 71 3C protease in presence of glutathione.
The test system of data set [12] is Enterovirus A71. The data set can be described thus: Antiviral activity against pseudotyped FY Enterovirus A71 harboring luciferase reporter gene infected in HEK-293T cells in presence of ethanolamine by Bright-Glo Luciferase Assay. It counts as functional, organism-based. A general note: A reporter such as luciferase makes a cellular process visible.
Data set [13] is described as follows: Reversible inhibition of Enterovirus 71 3C protease assessed as overall inhibition constant using NMA-IEALFQGPPK(DNP)FR as substrate pre-incubated for 30 mins followed by substrate addition and measured over 30 mins by fluorescence method. More on the design: species or system Enterovirus A71.
Data set [14] deals with Chymotrypsinogen A (Bos taurus) (UniProt P00766). The data set can be described thus: Inhibition of bovine pancreas alpha-chymotrypsin at 50 uM after 30 mins using N-Succinyl-L-phenylalanine- p-nitroanilide measured for 30 mins.
For data set [15], the target named is T1, Calpain-1 catalytic subunit (Homo sapiens) (UniProt P07384).
T1 sequence (whole entry): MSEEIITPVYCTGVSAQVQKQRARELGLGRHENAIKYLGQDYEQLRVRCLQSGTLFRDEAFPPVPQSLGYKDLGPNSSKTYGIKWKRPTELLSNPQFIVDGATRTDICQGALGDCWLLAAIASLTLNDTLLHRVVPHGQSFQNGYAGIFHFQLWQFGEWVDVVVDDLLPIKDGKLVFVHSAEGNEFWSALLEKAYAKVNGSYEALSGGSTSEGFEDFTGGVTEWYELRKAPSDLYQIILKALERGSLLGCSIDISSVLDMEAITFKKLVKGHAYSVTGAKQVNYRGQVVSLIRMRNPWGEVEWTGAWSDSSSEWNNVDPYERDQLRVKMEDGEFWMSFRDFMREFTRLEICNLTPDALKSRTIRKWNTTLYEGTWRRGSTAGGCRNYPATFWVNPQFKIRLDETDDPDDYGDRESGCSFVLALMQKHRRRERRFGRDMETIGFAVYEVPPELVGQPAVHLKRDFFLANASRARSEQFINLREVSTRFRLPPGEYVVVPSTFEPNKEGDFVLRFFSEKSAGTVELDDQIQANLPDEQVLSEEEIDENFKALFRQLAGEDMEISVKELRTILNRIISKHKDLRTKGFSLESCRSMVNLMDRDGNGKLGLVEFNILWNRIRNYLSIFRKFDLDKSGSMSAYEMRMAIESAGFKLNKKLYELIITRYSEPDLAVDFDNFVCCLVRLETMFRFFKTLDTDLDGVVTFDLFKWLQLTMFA
The data set can be described thus: Inhibition of human Calpain1 at 50 uM using Ac-LLY-AFC as substrate preincubated for 5 mins followed by substrate addition and measured after 10 mins by fluorescence method relative to control.

Data set [16] concerns Enterovirus A71. The data set can be described thus: Reversible inhibition of Enterovirus 71 3C protease assessed as recovery of enzyme activity at 10 to 20 equivalent using peptide substrate pre-incubated for 1 hr followed by dialysis and subsequent substrate addition measured up to 72 hrs relative to control. More on the design: scale not given: the % may be the effect or the level left.

Data set [17] concerns the target T2, Cathepsin K (Homo sapiens) (UniProt P43235).
T2 sequence (whole entry): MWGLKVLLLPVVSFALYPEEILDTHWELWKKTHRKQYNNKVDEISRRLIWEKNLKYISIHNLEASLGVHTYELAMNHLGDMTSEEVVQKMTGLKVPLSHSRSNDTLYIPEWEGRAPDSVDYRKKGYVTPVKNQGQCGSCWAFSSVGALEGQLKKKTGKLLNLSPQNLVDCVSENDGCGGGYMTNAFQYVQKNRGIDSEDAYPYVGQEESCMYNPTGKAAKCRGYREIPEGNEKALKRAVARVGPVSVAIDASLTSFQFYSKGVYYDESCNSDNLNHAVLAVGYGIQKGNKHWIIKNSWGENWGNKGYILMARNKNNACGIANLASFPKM
The data set can be described thus: Inhibition of human Cathepsin K at 50 uM using Ac-LR-AFC as substrate preincubated for 10 to 15 mins followed by substrate addition and measured for 30 to 60 mins by fluorescence method relative to control.

For data set [18], the system named is Enterovirus A71. The data set can be described thus: Antiviral activity against pseudotyped FY Enterovirus A71 harboring luciferase reporter gene infected in HEK-293T cells in presence of lysine by Bright-Glo Luciferase Assay. The data set is classed as functional, organism-based.
Data set [19] deals with Enterovirus A71. The data set can be described thus: Reversible inhibition of Enterovirus 71 3C protease assessed as recovery of enzyme activity at 10 to 20 equivalent using peptide substrate pre-incubated for 1 hr followed by dilution prior to substrate addition using ultra-filtered sample relative to control. On the set-up: scale not given: the % may be the effect or the level left.

Data set [20] has as its system Enterovirus A71. The data set can be described thus: Binding affinity to Enterovirus 71 3C protease assessed as enzyme-compound covalent adduct formation via Cys147 residue by measuring ratio of peak intensity of covalently modified to unmodified protein at 10 to 20 equivalent after 1 hr by HPLC-ESI/MS analysis. The procedure, abridged:
as §1

The test system of data set [21] is Enterovirus A71. The data set can be described thus: Antiviral activity against Enterovirus A71 EV71/Shenzhen/120F1/09 infected in human muscular rhabdomyosarcoma cells assessed as reduction in virus-induced cell death incubated for 3 days by CCK-8 assay. The data set is classed as functional, organism-based. Particulars: Enterovirus A, EV71/Shenzhen/120F1/09, 72 h.

Data set [22] in a line: Inhibition of Enterovirus 71 E2004104-TW-CDC protease 3C (1549 to 1731 residues) expressed in Escherichia coli BL21(DE3) cells using Dacyl-KRTATVQGPSLDFE-Edans as substrate by fluorescence method. More on the design: species or system Enterovirus A71.
In data set [23] the test system is Enterovirus A71. The data set can be described thus: Slow-binding inhibition of Enterovirus 71 3C protease up to 3 uM using NMA-IEALFQGPPK(DNP)FR as substrate by fluorescence method.
In data set [24] the test system is Enterovirus A71. The data set can be described thus: Inhibition of Enterovirus 71 3C protease assessed as induction of rapid equilibrium for enzyme-inhibitor complex formation up to 1.5 uM using NMA-IEALFQGPPK(DNP)FR as substrate by fluorescence method.

Calls of active or inactive are those of the source.

Broadly, the EC50 is the midpoint of the concentration-response curve. On to `Cc1cc(C(=O)N[C@@H](Cc2ccc(F)cc2)C(=O)N[C@H](/C=C(\C#N)c2ccc(C(F)(F)F)cc2)C[C@@H]2CCCNC2=O)no1`, for which the Activity entry with RD [1] is “Toxic”; in the data set with RD [3], 100%. This molecule also returned an EC50 in the data set with Enterovirus A71 [2] of 1400 nM.

Usually inhibition stands for the relative decrease from the control value, in per cent. For `Cc1cc(C(=O)N[C@@H](Cc2ccc(F)cc2)C(=O)N[C@H](/C=C/C#N)C[C@@H]2CCCNC2=O)no1`, the Ratio in the data set with Enterovirus A71 [4] and with Enterovirus A71 [5] was greater than 100 each time. Moreover, the inhibition entry in the data set with Enterovirus A71 [6] is “Active”. The EC50 in the data set with Enterovirus A71 [2] was determined as 37000 nM.

By Ki is commonly meant the equilibrium dissociation constant of an inhibitor or competing ligand from its target. Take `COC(=O)/C(C#N)=C/[C@H](C[C@@H]1CCCNC1=O)NC(=O)[C@H](Cc1ccc(F)cc1)NC(=O)c1cc(C)on1`: the outcome in the data set on Enterovirus A71 [7] was inactive. The outcome in the data set on Enterovirus A71 [8], with Enterovirus A71 [12] and in the data set on Enterovirus A71 [18] was Active. Also, the inhibition entry in the data set on Enterovirus A71 [9] and in the data set with Enterovirus A71 [10] was “Active” in each case. Moreover, the inhibition result (with Enterovirus A71 [11]; in [14]) was “inactive” throughout. For the same molecule, the Ki in [13] stood at 9.4 nM. The inhibition in [15] and in [17] was less than 50% each time. Moreover, the Activity is 50% with Enterovirus A71 [16] and 65 to 85% with Enterovirus A71 [19]. This molecule had an EC50 in the data set on Enterovirus A71 [2] of 53 nM.

On to `Cc1cc(C(=O)N[C@@H](Cc2ccc(F)cc2)C(=O)N[C@H](/C=C(\C#N)C(=O)N(C)C(=O)OC(C)(C)C)C[C@@H]2CCCNC2=O)no1`, for which the outcome with Enterovirus A71 [8], in the data set on Enterovirus A71 [12], in the data set with Enterovirus A71 [18] and in the data set with Enterovirus A71 [19] was Active. Also, the inhibition entry in the data set on Enterovirus A71 [9] and in the data set with Enterovirus A71 [10] was “Active” each time. For the same molecule, the inhibition result (in the data set with Enterovirus A71 [11]; in data set [14]) was “inactive” throughout. Moreover, the Ki in [13] is 9.3 nM. The inhibition in data set [15] and in data set [17] was less than 50% each time. In the data set with Enterovirus A71 [16], the Activity amounted to 30%. Moreover, the Ratio in the data set on Enterovirus A71 [20] worked out at 1.5. The molecule also displayed a concentration giving a half-maximal response (EC50) with Enterovirus A71 [2] of 51 nM.

For the molecule `Cc1cc(C(=O)N[C@@H](Cc2ccc(F)cc2)C(=O)N[C@H](/C=C(\C#N)C(=O)N(C)C)C[C@@H]2CCCNC2=O)no1`, the outcome in the data set on Enterovirus A71 [8], with Enterovirus A71 [12] and in the data set on Enterovirus A71 [18] was Active. Moreover, the inhibition entry with Enterovirus A71 [9] and with Enterovirus A71 [10] was “Active” in each case. In the data set on Enterovirus A71 [11], the inhibition entry was “inactive”. Also, in data set [13], the Ki came out at 94 nM. Besides, the Ratio in the data set with Enterovirus A71 [20] turned out to be 1. Also, in the data set on Enterovirus A71 [2], the EC50 was determined as 110 nM.

A word on the IC50: it is the concentration at which inhibition is half-maximal. For `CCOC(=O)/C=C/[C@H](C[C@@H]1CCNC1=O)NC(=O)[C@@H](CC(=O)[C@@H](NC(=O)c1cc(C)on1)C(C)C)Cc1ccc(F)cc1` [RUPINTRIVIR], the EC50 with Enterovirus A71 [21] worked out at 41 nM. For the same molecule, the IC50 in data set [22] turned out to be 1600 nM.

Consider `CCN(C(=O)OC(C)(C)C)C(=O)/C(C#N)=C/[C@H](C[C@@H]1CCCNC1=O)NC(=O)[C@H](Cc1ccc(F)cc1)NC(=O)c1cc(C)on1`, for which the Ki in [13] came out at 24 nM. Further, in the data set with Enterovirus A71 [23], the inhibition result was “Active”. This molecule yielded an EC50 in the data set on Enterovirus A71 [2] of 67 nM.

`Cc1cc(C(=O)N[C@@H](Cc2ccc(F)cc2)C(=O)N[C@H](/C=C(\C#N)C(=O)OC(C)(C)C)C[C@@H]2CCCNC2=O)no1`: the result in the data set on Enterovirus A71 [7] was inactive. Also, the Ki in data set [13] is 6.7 nM. This molecule showed an EC50 in the data set on Enterovirus A71 [2] of 30 nM. In addition, the inhibition result with Enterovirus A71 [24] was “Active”. Besides, in the data set with Enterovirus A71 [19], the Activity is 65 to 85%.
